# MMP13 inh: MMP13 (human) collagenase inhibition; P45452; AID 570; inhibition, % at 4 µM; MMP-13 fTHP FRET cleavage, Mca fluorescence; 65,000 compounds, 0.07% hits;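 active = inhibition above the mean of compound-free control plate wells plus 3 SD, cut at about 14% in these data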;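 also: 0% = DMSO wells and 100% = wells with reference MMP-13 inhibitor after basal subtraction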
# SF1 activator: activators of human nuclear receptor SF-1; 65,000 compounds, 1.9% hits; AID 522; CHO-K1 Gal4-SF-1 LBD luciferase reporter; % increase over DMSO SF-1-specific signal; Q13285; activation, % at 10 µM;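 active = activation above the mean activation of all tested compounds plus 3 SD, cut at about 50% in these data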
#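 Test system: transient Gal4-SF-1 LBD reporter, CHO-K1; Amount: 4,000 CHO-K1 cells per well; Doses: 10 µM only; Timing: compound exposure 20 h at 37 °C; Signal: luciferase light emission; Read-out basis: percent activation relative to DMSO median and mock-transfected background; Control set: DMSO negative control and −SF1 background wells; Replicates: one test per compound.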
# TNAP act mid DEA: activators of human TNAP at intermediate phosphate acceptor | activation factor at 20 µM | purified TNAP, CDP-star luminescence, 100 mM DEA, 30 min; active compounds read high; scale: 0 levamisole-inhibited, 1 vehicle-only enzyme | AID 813 | 64,000 tested, under 10 active | P05186;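 active = activation factor of at least 2 at 20 µM, relative to controls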
# MT1-MMP txn act: activates MT1-MMP transcription | activation factor at 10 µM | 86,000 compounds, 0.16% hits | HT1080 MT1-MMP promoter luciferase reporter, luminescence, overnight; active compounds read high;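 active = activation factor of at least 2 for MT1-MMP transcription at 10 µM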
# RORa activator: activates the human nuclear receptor RORA | P35398 | CHO-K1 Gal4-RORA LBD luciferase reporter, luminescence; percent increase over mock-subtracted basal signal | activation, % at 10 µM | 65,000 compounds, 1.5% hits;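 active = activation above the mean of all tested compounds plus 3 SD, cut at about 49% in these data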;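 also: 0% = DMSO-treated RORA cells and 100% = added signal equal to DMSO minus mock-transfected cells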
# Target sequence (P35398 whole entry, looked up, the tested form may be a part): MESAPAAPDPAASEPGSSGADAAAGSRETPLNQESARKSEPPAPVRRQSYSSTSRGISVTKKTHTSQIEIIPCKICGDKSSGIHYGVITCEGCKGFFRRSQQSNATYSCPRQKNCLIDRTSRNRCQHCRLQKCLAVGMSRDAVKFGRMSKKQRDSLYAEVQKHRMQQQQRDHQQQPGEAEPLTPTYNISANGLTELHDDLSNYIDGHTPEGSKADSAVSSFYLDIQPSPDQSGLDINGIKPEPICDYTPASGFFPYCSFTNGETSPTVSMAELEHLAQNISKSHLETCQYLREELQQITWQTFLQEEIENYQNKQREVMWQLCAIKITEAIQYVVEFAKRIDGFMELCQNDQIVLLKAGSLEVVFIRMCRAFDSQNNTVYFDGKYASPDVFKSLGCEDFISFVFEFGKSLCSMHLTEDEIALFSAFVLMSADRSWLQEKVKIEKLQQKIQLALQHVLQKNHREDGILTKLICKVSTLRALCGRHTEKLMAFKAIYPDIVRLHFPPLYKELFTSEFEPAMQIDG
# * = called active by the depositor; . = no result given. Only some compounds are listed: those with a hit (about 2.1% of all), similar ones and a draw of the others.
SMILES,MMP13 inh,SF1 activator,TNAP act mid DEA,MT1-MMP txn act,RORa activator
Clc1ccc(-c2nnc3n2CCCCC3)cc1,.,.,.,1.1,.
COC(=O)[C@@]1(Cc2ccc(OC)cc2)[C@H]2c3cc(C(=O)N4CCCC4)n(Cc4cc(F)cc5c4OCOC5)c3C[C@H]2CN1C(=O)c1ccccc1,.,.,.,1.2,.
Cn1c(SCc2c(F)cccc2Cl)nnc1-c1cccs1,-9,58*,0.9,1.7,102*
Cc1cc(-n2ccc(=O)[nH]c2=O)nc(-c2ccccc2)n1,1,0,0.9,1.1,-3
COC(=O)N1C2(C=CC1(C)C(=O)NCc1ccc(N(C)C)cc1)CCCCC2 (configuration not stated),.,.,.,1,.
Cc1ccc(NC(=O)c2ccc(OC(=O)c3ccco3)cc2)cc1,5,52*,1,1.1,51*
Cc1cccc(NCc2nc3ccccc3n2Cc2ccccc2)c1,.,.,.,1.4,.
Cc1nc2cc(C(=O)O)ccc2s1,-6,53*,0.9,1.9,21
O=C(Nc1cnc2ccccc2c1)c1cccc(-n2cnnn2)c1,6,56*,0.8,1.8,37
CCCc1cc(C(=O)NC2CCCCC2)no1,5,54*,1,1.4,46
COC(=O)[C@@]1(Cc2ccccc2)[C@H]2c3cc(C(=O)N(C)C)n(Cc4c(CO)[nH]cc(C)c4=O)c3C[C@H]2CN1C(=O)c1ccccc1,.,.,.,1,.
Cc1nn2c(-c3ccncc3)nnc2c2ccccc12,2,-10,0.9,1.1,-5
Brc1cccc(-c2nc(-c3ccncc3)no2)c1,4,60*,0.9,1.3,47
CN1CCN(c2ccc(C(=O)c3ccc(F)cc3)cc2)CC1,-1,38,1,1.1,61*
c1cn2cc(CSC3CCCCC3)nc2s1,2,60*,0.9,1.4,30
Cc1nc2cc(NCc3nc4ccccc4n3Cc3ccccc3)ccc2n1C,-11,23,1,1.1,50*
CC(C)Oc1ccc(C2C(C(=O)c3ccco3)=C(O)C(=O)N2Cc2cccnc2)cc1 (configuration not stated),-6,39,0.9,1,70*
CN(C)c1ccc(NC(=O)Nc2ccc3snnc3c2)cc1,7,48,0.9,1.3,56*
Clc1ccc(-c2cn3c(n2)CCC3)cc1,1,72*,0.8,1.7,22
CC(C)CC(=O)Nc1ccc2oc(-c3ccncc3)nc2c1,-31,55*,0.9,1.4,35
Cc1csc2nc(CSc3nc4ccccc4o3)cn12,0,61*,0.9,1.7,-5
CCOC(=O)C1=C(CCc2ccccc2)NC(=O)NC1c1ccc(C#N)cc1 (configuration not stated),.,.,.,1,.
COc1ccc(N(CC(=O)Nc2cc(C)ccc2OC)S(=O)(=O)c2c(C)noc2C)cc1,-3,54*,0.9,1.2,24
C=CCNC(=O)C1CCN(c2nc(C)cc(-c3ccccc3)n2)CC1,-21,102*,0.9,1.7,33
COC(=O)[C@@]1(Cc2ccc(OC)cc2)[C@H]2c3cc(C(=O)N(C)C)n(Cc4nc5ccccc5[nH]4)c3C[C@H]2CN1C(=O)c1ccccc1,.,.,.,1.1,.
SMILES,MMP13 inh,SF1 activator,TNAP act mid DEA,MT1-MMP txn act,RORa activator
Cc1ccc2cc(C(=O)O)c(C)nc2c1,.,.,.,1.2,.
Cc1c(/C=C/C(=O)c2ccc(Cl)s2)cnn1C,.,.,.,2.4*,.
CCOC(=O)C1=C(COc2ccccc2)NC(=O)NC1c1ccc(C#N)cc1 (configuration not stated),.,.,.,1.1,.
CC1=C(C(=O)OCC(Br)(Br)Br)C(c2cccc([N+](=O)[O-])c2)NC(=O)N1CCCC(=O)O (configuration not stated),.,.,.,1.2,.
c1cncc(C2Nc3ccccc3-c3nc4ccccc4n32)c1 (configuration not stated),-433,38,0.8,.,58*
CCOC(=O)Cn1nc(-c2ccc(F)cc2)oc1=O,.,.,.,1.1,.
COC(=O)c1ccc(C(NC(=O)OCc2ccccc2)/C(C)=C/[C@@H](C)C(=O)NCc2nn(-c3ccccc3)nc2C)cc1 (some centres not stated),.,.,.,1.1,.
CCc1nnc(NC(=O)CSc2nc(C)c3c(c2C#N)CCCC3)s1,-41,55*,1,1.2,-9
COC(=O)N1CC=CC1(C)C(=O)O (configuration not stated),.,.,.,1,.
O=C(Nc1ccc2c(c1)OCCO2)NC12CC3CC(CC(C3)C1)C2,3,75*,0.9,1.7,77*
CC1CCc2nc(NC(=O)C3CC3)sc2C1 (configuration not stated),.,.,.,1.5,.
COc1ccc(CSc2nnc(Cc3sc(-c4ccccc4)nc3-c3ccccc3)o2)cc1,.,.,.,1,.
O=c1[nH]c2ccccc2nc1-c1cccs1,-190,54*,.,1.4,9
O=C(CCCOc1ccccc1)N1CCN(c2ccccn2)CC1,-16,26,0.9,0.8,56*
CCCC1(C(=O)OC)C=C2C(=C(C)C(=O)C2C)CN1 (configuration not stated),.,.,.,1.6,.
Cn1c(C(=O)N2CCc3ccccc3C2)cc2oc3ccccc3c21,-3,57*,1,1.3,22
CC(C)N(C(=O)CSc1nnc(NC(=O)c2cccs2)s1)C(C)C,.,.,.,1.2,.
CCCCNc1ncnc2c1cnn2-c1ccc(Cl)cc1,-5,90*,0.9,1.6,109*
CCOC(=O)c1ccc(NS(=O)(=O)N2CCCCCC2)cc1,2,24,1,1.3,49*
O=c1c(-c2ccnn2-c2cccc(Cl)c2)cnc2n1CCS2,.,.,.,1.2,.
CCC1=C2CC[C@H]3C(=O)N(C)C(=O)[C@H]3[C@H]2[C@@]2(C)C(=NCC(=O)OC)OC(=O)N2C1=O,.,.,.,1.1,.
O=C(Nc1ccccc1)Nc1ccc2snnc2c1,.,.,.,1.8,.
Cc1cc(NCCOCCO)n2ncc(-c3ccc(Cl)cc3)c2n1,-70,9,0.9,1.2,89*
CCOC(=O)CC(=O)CSc1nc2c(cc1C#N)CCCCC2,-44,59*,1,1.5,19
CCOc1ccc(-c2nnc(-c3ccco3)o2)cc1OCC,-106,42,0.9,2.1*,22
SMILES,MMP13 inh,SF1 activator,TNAP act mid DEA,MT1-MMP txn act,RORa activator
C/C(N)=C(/C#N)C(=O)CSc1nnc(Nc2cccc(C)c2)s1,0,69*,0.8,1.6,36
COC(=O)[C@@]1(Cc2ccc(F)cc2)[C@H]2c3cc(C(=O)N(C)C)n(CCN4CCOCC4)c3C[C@H]2CN1C(=O)c1ccccc1,.,.,.,1.1,.
COc1ccc(NC(=O)CSc2nc(C)c3c(c2C#N)CCCC3)cc1,.,.,.,1.1,.
CCOc1ccc(NC(=O)c2cccc(-n3cnnn3)c2)cc1,5,-2,1,1,14
Clc1ccc(-n2ncc3c(NCc4ccccn4)ncnc32)cc1,-17,74*,1,1.2,7
COCc1cc(C)nc2sc(C(=O)Nc3nccs3)c(N)c12,-8,92*,1,1.4,31
Cc1ccnc(NS(=O)(=O)c2ccc(NC(=O)c3c(-c4ccccc4Cl)noc3C)cc2)n1,.,.,.,1.1,.
O=C(CCCOc1ccc(Cl)cc1Cl)N1CCN(c2ccccn2)CC1,1,16,0.9,1.2,1
O=C(O)C1CC=CCC1C(=O)Nc1ccc2c(c1)OCCO2 (configuration not stated),.,.,.,1.3,.
Cc1cccc(-n2ncc3c(NCCCO)ncnc32)c1,-12,67*,0.9,1.2,83*
O=C(Nc1cccnc1)c1noc2c1CCCC2,5,26,0.9,1.4,49*
